Measured values published in ChEMBL document CHEMBL1671747, “Efficacy and safety of intravenous peramivir for treatment of seasonal influenza virus infection” (Antimicrob Agents Chemother, 2010).
pIC50: −log10 of the molar value. Calls of active or inactive are those of the source. The calls are words filed in the database; no cut-off is given here.

Tests used:
Homo sapiens [1] = assay: Toxicity in human patient infected with Influenza virus assessed as increase in blood lactate dehydrogenase at 300 mg, iv; type: organism-based; settings: in vivo
Method in brief: (§1)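 One IV dose of 300 or 600 mg or placebo was given to adults with influenza. Blood (hematology, biochemistry) and urine (including NAG, β2- and α1-microglobulin, protein) were sampled at baseline, day 3 and day 14 by blinded technicians. Adverse-event incidence versus placebo was compared by Fisher's exact test.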

Homo sapiens [2] = assay: Toxicity in human patient infected with Influenza virus assessed as occurrence of nausea at 300 mg, iv; type: organism-based; settings: in vivo
Method in brief: (§2)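 In this randomized trial, subjects received a single intravenous infusion of peramivir (300 mg or 600 mg) or matching placebo; the median infusion lasted 0.63 h. Subjects were followed at visits on days 1, 2 (optional), 3, 5, 9 and 14. Adverse-event incidences across the 298 treated subjects were compared with placebo using Fisher's exact test.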

Homo sapiens [3] = assay: Toxicity in human patient infected with Influenza virus assessed as increase in lymphocyte at 600 mg, iv; type: organism-based; settings: in vivo; method in brief: as §1
Plasma [4] = assay: Plasma concentration in human at 300 mg, iv after 18 to 24 hrs; type: ADME, organism-based; settings: in vivo
Method in brief: (§3)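 Subjects received a single IV infusion of 300 or 600 mg (mean 5.0 or 10.0 mg/kg; median infusion 0.63 h). Plasma was sampled just before the infusion ended, and on days 2 and 3. Samples were deproteinized and run on C18 LC/MS-MS. Values are medians at end of infusion, 18–24 h and 36–48 h after infusion.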

Influenza A virus [5] = assay: Antiviral activity against influenza A virus H3N2 infected in MDCK cells assessed as inhibition of neuraminidase activity by fluorimetric assay; type: functional, organism-based
Method in brief: (§4)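 Viruses were isolated from baseline patient swabs on MDCK cells. Neuraminidase inhibition was measured by a standard fluorometric assay. IC50 came from plotting percent inhibition of neuraminidase activity against inhibitor concentration, reported as mean ± SD of three independent experiments.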

Homo sapiens [6] = assay: Toxicity in human patient infected with Influenza virus assessed as increase in aspartate aminotransferase at 300 mg, iv; type: organism-based; settings: in vivo; method in brief: as §1
Homo sapiens [7] = assay: Toxicity in human patient infected with Influenza virus assessed as urine containing albumine at 600 mg, iv; type: organism-based; settings: in vivo
Method in brief: (§5)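 Subjects received a single intravenous peramivir dose (300 or 600 mg) or placebo, infused over a median of 0.63 h. Urinalysis covered protein, albumin and sediment, among other analytes. Urine was collected at baseline and on days 3 and 14 and tested by blinded technicians. Incidence in the safety population (n = 298 treated) was compared with placebo by Fisher's exact test.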

Homo sapiens [8] = assay: Toxicity in human patient infected with Influenza virus assessed as beta2 microglobulin in urine at 300 mg, iv; type: organism-based; settings: in vivo; method in brief: as §1
Homo sapiens [9] = assay: Toxicity in human patient infected with Influenza virus assessed as nausea at 300 mg, iv; type: organism-based; settings: in vivo; method in brief: as §2
[10] = tested on: unidentified influenza virus; assay: Antiviral activity against Influenza virus infected in human patient assessed as decrease in virus-positive patients at 600 mg, iv on day 9; type: functional
Method in brief: (§6)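 Nasal and throat swabs were taken at baseline and on days 2, 3, 5 and 9, held in 2 ml transport medium, and titrated on MDCK cells in triplicate: 10-fold dilutions, 3 μg/ml trypsin, 1 h adsorption, washes, then 3 days at 37°C. CPE gave TCID50/ml by Spearman-Karber; positive meant ≥1.1 log10 TCID50/ml. Proportions were compared by Mantel-Haenszel test stratified for smoking and baseline score.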

Homo sapiens [11] = assay: Toxicity in human patient infected with Influenza virus assessed as increase in blood phosphate at 600 mg, iv; type: organism-based; settings: in vivo; method in brief: as §1
Influenza A virus [12] = assay: Antiviral activity against Influenza A virus H3N2 infected in human patient assessed as alleviation time of symptoms at 600 mg, iv (reference value: 81 hrs); type: functional
Influenza A virus [13] = assay: Antiviral activity against Influenza A virus H1N1 infected in human patient assessed as alleviation time of symptoms at 300 mg, iv (reference value: 81.4 hrs); type: functional
Homo sapiens [14] = assay: Toxicity in human patient infected with Influenza virus assessed as increase in blood glucose at 600 mg, iv; type: organism-based; settings: in vivo; method in brief: as §1
Homo sapiens [15] = assay: Toxicity in human patient infected with Influenza virus assessed as increase in blood glucose at 300 mg, iv; type: organism-based; settings: in vivo; method in brief: as §1
Plasma [16] = assay: Plasma concentration in human at 300 mg, iv; type: ADME; method in brief: as §3
Influenza A virus [17] = assay: Antiviral activity against influenza A virus infected in MDCK cells assessed as inhibition of neuraminidase activity by fluorimetric assay; type: functional, organism-based; method in brief: as §4
Plasma [18] = assay: Plasma concentration in human at 600 mg, iv; type: ADME; method in brief: as §3
Homo sapiens [19] = assay: Toxicity in human patient infected with Influenza virus assessed as nausea at 600 mg, iv; type: organism-based; settings: in vivo; method in brief: as §2
Homo sapiens [20] = assay: Toxicity in human patient infected with Influenza virus assessed as increase in alanine aminotransferase at 600 mg, iv; type: organism-based; settings: in vivo; method in brief: as §1
Homo sapiens [21] = assay: Toxicity in human patient infected with Influenza virus assessed as decrease in total Protein at 600 mg, iv; type: organism-based; settings: in vivo; method in brief: as §1
Homo sapiens [22] = assay: Toxicity in human patient infected with Influenza virus assessed as lymphocyte morphology abnormal at 300 mg, iv; type: organism-based; settings: in vivo
Method in brief: (§7)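 Adults with seasonal influenza received one intravenous infusion of peramivir (300 or 600 mg) or matching placebo; the median infusion lasted 0.63 h. Blood for haematology, including the white-cell differential, was taken at baseline and on days 3 and 14. Tests were run by blinded technicians. Adverse-event incidence in the 298-subject safety population was compared with placebo by Fisher's exact test.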

Homo sapiens [23] = assay: Toxicity in human patient infected with Influenza virus assessed as increase in blood bilirubin at 300 mg, iv; type: organism-based; settings: in vivo; method in brief: as §1
Homo sapiens [24] = assay: Toxicity in human patient infected with Influenza virus assessed as occurrence of bronchitis at 300 mg, iv; type: organism-based; settings: in vivo; method in brief: as §2
Homo sapiens [25] = assay: Toxicity in human patient infected with Influenza virus assessed as increase in blood bilirubin at 600 mg, iv; type: organism-based; settings: in vivo; method in brief: as §1
[26] = tested on: unidentified influenza virus; assay: Antiviral activity against Influenza virus infected in human patient assessed as decrease in virus-positive patients at 600 mg, iv on day 3; type: functional; method in brief: as §6
Homo sapiens [27] = assay: Toxicity in human patient infected with Influenza virus assessed as increase in alpha1 Microglobulin at 300 mg, iv; type: organism-based; settings: in vivo; method in brief: as §1
Homo sapiens [28] = assay: Toxicity in human patient infected with Influenza virus assessed as decrease in total Protein at 300 mg, iv; type: organism-based; settings: in vivo; method in brief: as §1
Homo sapiens [29] = assay: Toxicity in human patient infected with Influenza virus assessed as increase in blood glucose level at 600 mg, iv; type: organism-based; settings: in vivo; method in brief: as §1
[30] = tested on: unidentified influenza virus; assay: Antiviral activity against Influenza virus infected in human patient assessed as reduction in fever at 300 mg, iv after 24 hrs; type: functional, organism-based
Method in brief: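 A single IV dose of 300 or 600 mg or placebo was given to adults with seasonal influenza. The outcome was the proportion of subjects with postbaseline normal temperature (<37.0°C). Groups were compared by Mantel-Haenszel test stratified for smoking and baseline composite symptom score.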

Homo sapiens [31] = assay: Toxicity in human patient infected with Influenza virus assessed as beta-N-Acetyl-D-glucosaminidase at 600 mg, iv; type: organism-based; settings: in vivo; method in brief: as §1
Homo sapiens [32] = assay: Toxicity in human patient infected with Influenza virus assessed as occurrence of diarrhea at 300 mg, iv; type: organism-based; settings: in vivo; method in brief: as §2
Homo sapiens [33] = assay: Toxicity in human patient infected with Influenza virus assessed as increase in lymphocyte at 300 mg, iv; type: organism-based; settings: in vivo; method in brief: as §1
Homo sapiens [34] = assay: Toxicity in human patient infected with Influenza virus assessed as proteinuria at 300 mg, iv; type: organism-based; settings: in vivo; method in brief: as §5
Homo sapiens [35] = assay: Toxicity in human patient infected with Influenza virus assessed as monocyte at 600 mg, iv; type: organism-based; settings: in vivo; method in brief: as §7

CCC(CC)[C@H](NC(C)=O)[C@@H]1[C@H](O)[C@@H](C(=O)O)C[C@H]1NC(=N)N [PERAMIVIR ANHYDROUS]
Activity (Homo sapiens [1]): Toxic | Activity (Homo sapiens [2]): 3% | Activity (Homo sapiens [3]): Toxic | Cp (Plasma [4]): 14.8 ng/mL | pIC50 (Influenza A virus [5]): 8.45 | Activity (Homo sapiens [6]): Toxic | Activity (Homo sapiens [7]): Toxic | Activity (Homo sapiens [8]): Toxic | Activity (Homo sapiens [9]): Toxic | inhibition (INH) [10]: 1.1% | Activity (Homo sapiens [11]): Toxic | Time (Influenza A virus [12]): 50.5 h | Time (Influenza A virus [13]): 52.5 h | Activity (Homo sapiens [14]): Toxic | Activity (Homo sapiens [15]): Toxic | Cp (Plasma [16]): 18100 ng/mL | pIC50 (Influenza A virus [17]): 8.76 | Cp (Plasma [18]): 36300 ng/mL | Activity (Homo sapiens [19]): Toxic | Activity (Homo sapiens [20]): Toxic | Activity (Homo sapiens [21]): Toxic | Activity (Homo sapiens [22]): Toxic | Activity (Homo sapiens [23]): Toxic | Activity (Homo sapiens [24]): 3% | Activity (Homo sapiens [25]): Toxic | inhibition (INH) [26]: 25.8% | Activity (Homo sapiens [27]): Toxic | Activity (Homo sapiens [28]): Toxic | Activity (Homo sapiens [29]): Toxic | Activity [30]: Active | Activity (Homo sapiens [31]): Toxic | Activity (Homo sapiens [32]): 14.1% | Activity (Homo sapiens [33]): Toxic | Activity (Homo sapiens [34]): Toxic | Activity (Homo sapiens [35]): Toxic
